According to ChEMBL document CHEMBL1147577, “Design, synthesis, and SAR of anthranilamide-based factor Xa inhibitors incorporating substituted biphenyl P4 motifs” (Bioorg Med Chem Lett, 2004):
pIC50, pKi: −log10 of the molar value.

What was measured:
[1] = target: T1, Coagulation factor X (Homo sapiens, UniProt P00742); assay: Inhibitory concentration against coagulation factor Xa.
[2] = target: T1, Coagulation factor X; assay: Inhibition of Coagulation factor X
[3] = target: T1, Coagulation factor X; assay: Concentration required to double the lag time of maximum thrombin generation in human plasma-based thrombin generation assay.; format: functional, cell-free
Procedure, shortened: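 Human plasma treated with reptilase, mixed with inhibitor serially diluted from DMSO stock, then chromogenic substrate H-b-Ala-Gly-Arg-p-nitroanilide and CaCl2. Thrombin generation started with 640 pmol/L recombinant tissue factor. Absorbance at 405 nm followed at 37 °C for 22 min. Reported as 2XTG, the inhibitor concentration that doubles the time to maximum thrombin generation.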

[4] = target: Vitamin K-dependent protein C (Homo sapiens, UniProt P04070); assay: Inhibitory activity against activated protein C was determined
Sequence of Vitamin K-dependent protein C (P04070 43-197 limits assumed): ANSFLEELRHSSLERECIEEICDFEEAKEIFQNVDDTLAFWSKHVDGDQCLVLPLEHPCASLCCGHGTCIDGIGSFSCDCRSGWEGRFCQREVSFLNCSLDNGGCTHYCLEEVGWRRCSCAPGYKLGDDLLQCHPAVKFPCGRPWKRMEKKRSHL
Sequence of Vitamin K-dependent protein C (P04070 212-461 limits assumed): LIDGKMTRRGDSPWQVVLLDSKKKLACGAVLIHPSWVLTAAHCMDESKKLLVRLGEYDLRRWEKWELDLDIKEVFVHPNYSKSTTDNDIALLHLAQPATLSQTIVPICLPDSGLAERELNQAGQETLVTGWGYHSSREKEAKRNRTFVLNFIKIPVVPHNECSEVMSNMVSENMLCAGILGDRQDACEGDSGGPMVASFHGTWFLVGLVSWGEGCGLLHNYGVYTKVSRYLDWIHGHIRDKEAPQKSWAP

[5] = target: Kallikrein-1 (Homo sapiens, UniProt P06870); assay: Inhibitory activity against kallikrein was determined
Sequence of Kallikrein-1 (P06870 whole entry): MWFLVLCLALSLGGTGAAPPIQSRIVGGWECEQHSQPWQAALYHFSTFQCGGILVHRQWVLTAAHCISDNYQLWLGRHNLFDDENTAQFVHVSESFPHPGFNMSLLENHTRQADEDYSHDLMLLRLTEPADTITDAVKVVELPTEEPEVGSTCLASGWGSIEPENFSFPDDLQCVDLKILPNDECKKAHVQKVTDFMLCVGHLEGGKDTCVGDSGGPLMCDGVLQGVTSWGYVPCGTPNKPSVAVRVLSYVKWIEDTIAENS

[6] = target: Tissue-type plasminogen activator (Homo sapiens, UniProt P00750); assay: Inhibitory activity against tissue type plasminogen activator was determined
Sequence of Tissue-type plasminogen activator (P00750 whole entry): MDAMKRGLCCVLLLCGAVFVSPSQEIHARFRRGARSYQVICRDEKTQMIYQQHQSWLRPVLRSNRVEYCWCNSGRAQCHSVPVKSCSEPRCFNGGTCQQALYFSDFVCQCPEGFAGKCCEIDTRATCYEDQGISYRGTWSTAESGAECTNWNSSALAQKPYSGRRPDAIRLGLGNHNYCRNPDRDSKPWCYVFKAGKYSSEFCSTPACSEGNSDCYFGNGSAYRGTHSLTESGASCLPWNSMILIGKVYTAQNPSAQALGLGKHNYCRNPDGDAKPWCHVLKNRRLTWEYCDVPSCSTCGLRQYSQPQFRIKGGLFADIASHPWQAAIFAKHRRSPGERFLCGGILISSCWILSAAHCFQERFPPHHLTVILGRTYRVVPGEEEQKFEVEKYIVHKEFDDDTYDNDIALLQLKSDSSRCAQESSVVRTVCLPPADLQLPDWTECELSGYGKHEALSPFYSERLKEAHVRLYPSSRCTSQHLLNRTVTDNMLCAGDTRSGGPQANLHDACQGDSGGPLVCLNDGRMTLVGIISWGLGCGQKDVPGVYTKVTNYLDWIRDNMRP

[7] = target: Serine protease 1 (Homo sapiens, UniProt P07477); assay: Inhibitory concentration against trypsin was determined
Sequence of Serine protease 1 (P07477 whole entry): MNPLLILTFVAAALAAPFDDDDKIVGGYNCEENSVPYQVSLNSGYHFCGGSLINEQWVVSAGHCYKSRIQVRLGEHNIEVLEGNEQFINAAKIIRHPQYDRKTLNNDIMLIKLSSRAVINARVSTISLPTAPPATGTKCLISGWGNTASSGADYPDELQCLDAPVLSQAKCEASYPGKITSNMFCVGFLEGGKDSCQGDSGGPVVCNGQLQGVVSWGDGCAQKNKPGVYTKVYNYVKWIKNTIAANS

[8] = target: Plasminogen (Homo sapiens) (UniProt P00747); assay: Inhibitory activity against plasmin was determined
Sequence of Plasminogen (Homo sapiens) (P00747 whole entry, looked up): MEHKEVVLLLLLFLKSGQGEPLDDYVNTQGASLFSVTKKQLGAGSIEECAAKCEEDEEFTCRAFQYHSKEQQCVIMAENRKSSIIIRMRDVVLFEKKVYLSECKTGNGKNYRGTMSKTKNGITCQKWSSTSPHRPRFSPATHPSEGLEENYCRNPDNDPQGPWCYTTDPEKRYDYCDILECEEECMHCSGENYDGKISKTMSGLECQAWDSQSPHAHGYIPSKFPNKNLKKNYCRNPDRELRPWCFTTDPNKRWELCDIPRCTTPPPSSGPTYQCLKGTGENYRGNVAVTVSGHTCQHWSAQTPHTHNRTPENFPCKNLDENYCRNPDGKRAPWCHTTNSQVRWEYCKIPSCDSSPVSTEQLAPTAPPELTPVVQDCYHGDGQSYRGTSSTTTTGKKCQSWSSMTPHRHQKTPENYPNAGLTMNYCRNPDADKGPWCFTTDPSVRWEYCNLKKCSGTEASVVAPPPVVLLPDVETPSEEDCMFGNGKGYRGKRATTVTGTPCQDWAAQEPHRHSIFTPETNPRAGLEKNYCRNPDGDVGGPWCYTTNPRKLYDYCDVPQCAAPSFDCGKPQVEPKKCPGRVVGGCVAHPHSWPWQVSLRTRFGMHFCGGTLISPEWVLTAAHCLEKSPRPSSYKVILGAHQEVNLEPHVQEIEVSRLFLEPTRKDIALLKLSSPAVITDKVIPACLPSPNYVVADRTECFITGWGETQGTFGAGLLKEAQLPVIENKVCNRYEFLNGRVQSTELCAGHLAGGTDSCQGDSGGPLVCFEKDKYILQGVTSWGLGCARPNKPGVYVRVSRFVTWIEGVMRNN

[9] = Oral bioavailability in rat; format: ADME, organism-based; conditions: in vivo
Procedure, shortened: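 Sprague–Dawley rats given 6 mg/kg orally, with oral bioavailability calculated.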

T1 sequence (P00742 41-179 limits assumed): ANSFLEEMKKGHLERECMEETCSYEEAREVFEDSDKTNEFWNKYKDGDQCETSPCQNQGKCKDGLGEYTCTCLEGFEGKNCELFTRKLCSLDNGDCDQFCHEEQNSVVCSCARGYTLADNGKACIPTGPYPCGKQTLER
T1 sequence (P00742 235-488 limits assumed): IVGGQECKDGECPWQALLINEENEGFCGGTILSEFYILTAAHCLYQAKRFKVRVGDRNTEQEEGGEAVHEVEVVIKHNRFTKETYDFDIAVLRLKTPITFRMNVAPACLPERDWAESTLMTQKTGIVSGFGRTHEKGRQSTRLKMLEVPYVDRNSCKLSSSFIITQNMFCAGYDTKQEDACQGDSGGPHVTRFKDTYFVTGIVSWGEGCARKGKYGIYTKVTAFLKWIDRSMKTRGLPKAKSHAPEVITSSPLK

Row | pIC50 [1] | Activity [3] [µM] | Structure (SMILES) | other results
1 | 5.81 |  | CN1CCN(c2ccc(NC(=O)c3ccc(-c4ccccc4S(N)(=O)=O)cc3)c(C(=O)Nc3ccc(Br)cn3)c2)CC1 | 
2 | 8.36 | > 5 | CC(=N)NCc1cccc(-c2ccc(C(=O)Nc3ccc(Cl)cc3C(=O)Nc3ccc(Cl)cn3)cc2)c1 | pKi [2]: 8.74
3 | 8.34 | 2.8 | Nc1ccc(NC(=O)c2ccc(-c3ccccc3S(N)(=O)=O)cc2)c(C(=O)Nc2ccc(Br)cn2)c1 | 
4 | 7.49 |  | O=C(Nc1ccc(Cl)cc1C(=O)Nc1ccc(Cl)cn1)c1ccc(-c2cccc(N3CCCNCC3)c2)cc1 | 
5 | 9.40 | > 5 | O=C(Nc1ccc(Cl)cc1C(=O)Nc1ccc(Cl)cn1)c1ccc(-c2ccccc2N2CCC(C(=O)O)CC2)cc1 | pKi [2]: 10.92
6 | 8.64 |  | CNc1cccc(-c2ccc(C(=O)Nc3ccc(Cl)cc3C(=O)Nc3ccc(Cl)cn3)cc2)c1 | 
7 | 8.25 | > 5 | O=C(Nc1ccc(Cl)cc1C(=O)Nc1ccc(Cl)cn1)c1ccc(-c2ccccc2N2CCCNCC2)cc1 | pKi [2]: 8.74
8 | 8.55 |  | O=C(Nc1ccc(Cl)cc1C(=O)Nc1ccc(Cl)cn1)c1ccc(-c2ccccc2N2CCCC2)cc1 | 
9 | 8.47 | > 5 | NS(=O)(=O)c1ccccc1-c1ccc(C(=O)Nc2ccccc2C(=O)Nc2ccc(Br)cn2)cc1 | pIC50 [4]: < 5.00; pIC50 [5]: 5.68; pIC50 [6]: < 5.00; pIC50 [7]: < 5.00; pIC50 [8]: < 5.00
10 | 8.17 | 3 | Nc1ccc(NC(=O)c2ccc(-c3ccccc3S(N)(=O)=O)cc2)c(C(=O)Nc2ccc(Cl)cn2)c1 | 
11 | 9.00 | > 5 | O=C(Nc1ccc(Cl)cc1C(=O)Nc1ccc(Cl)cn1)c1ccc(-c2ccccc2N2CCC(O)CC2)cc1 | bioavailability [9]: 32%; pKi [2]: 9.70
12 | 9.05 | > 5 | CN(C)c1ccccc1-c1ccc(C(=O)Nc2ccc(Cl)cc2C(=O)Nc2ccc(Cl)cn2)cc1 | bioavailability [9]: 100%; pKi [2]: 10.00
13 | 8.15 |  | O=C(Nc1ccc(Cl)cc1C(=O)Nc1ccc(Cl)cn1)c1ccc(-c2cccc(N3CCC(O)CC3)c2)cc1 | 
14 | 7.13 |  | O=C(Nc1ccc(Cl)cc1C(=O)Nc1ccc(Cl)cn1)c1ccc(-c2cccc(N3CCOCC3)c2)cc1 | 
15 | 7.59 | > 5 | NS(=O)(=O)c1ccccc1-c1ccc(C(=O)Nc2cccnc2C(=O)Nc2ccc(Cl)cn2)cc1 | 
16 | 8.74 |  | O=C(Nc1ccc(Cl)cc1C(=O)Nc1ccc(Cl)cn1)c1ccc(-c2cccc(N3CCC(C(=O)O)CC3)c2)cc1 | 
17 |  | > 5 | CC(=N)NCc1ccccc1-c1ccc(C(=O)Nc2ccc(Cl)cc2C(=O)Nc2ccc(Cl)cn2)cc1 | 
18 |  | > 5 | Nc1ccccc1-c1ccc(C(=O)Nc2ccc(Cl)cc2C(=O)Nc2ccc(Cl)cn2)cc1 | pKi [2]: 9.70
19 | 7.17 |  | NCc1ccccc1-c1ccc(C(=O)Nc2ccccc2C(=O)Nc2ccc(Cl)cn2)cc1 | 
20 | 8.02 | > 5 | N=C(N)NCc1cccc(-c2ccc(C(=O)Nc3ccc(Cl)cc3C(=O)Nc3ccc(Cl)cn3)cc2)c1 | bioavailability [9]: < 1%
21 | 8.80 | > 5 | N=C(N)c1cccc(-c2ccc(C(=O)Nc3ccc(Cl)cc3C(=O)Nc3ccc(Cl)cn3)cc2)c1 | bioavailability [9]: < 1%; pKi [2]: 9.15
22 | 6.43 |  | CC(=O)Nc1ccc(NC(=O)c2ccc(-c3ccccc3S(N)(=O)=O)cc2)c(C(=O)Nc2ccc(Br)cn2)c1 | 
23 | 7.92 |  | NS(=O)(=O)c1ccccc1-c1ccc(C(=O)NCCC(=O)Nc2ccc(Br)cn2)cc1 | 
24 | 8.92 |  | NC(N)=NCc1ccccc1-c1ccc(C(=O)Nc2ccc(Cl)cc2C(=O)Nc2ccc(Cl)cn2)cc1 | bioavailability [9]: < 1%; pKi [2]: 9.52
25 | 8.46 | > 5 | CN1CCN(c2ccccc2-c2ccc(C(=O)Nc3ccc(Cl)cc3C(=O)Nc3ccc(Cl)cn3)cc2)CC1 | pKi [2]: 9.05

Row | pIC50 [1] | Activity [3] [µM] | Structure (SMILES) | other results
26 | 7.80 |  | O=C(Nc1ccc(Cl)cc1C(=O)Nc1ccc(Cl)cn1)c1ccc(-c2cccc(N3CCCCC3)c2)cc1 | 
27 | 8.46 |  | CN(C)c1cccc(-c2ccc(C(=O)Nc3ccc(Cl)cc3C(=O)Nc3ccc(Cl)cn3)cc2)c1 | 
28 | 6.89 |  | NS(=O)(=O)c1ccccc1-c1ccc(C(=O)Nc2ccc(-n3ccnc3)cc2C(=O)Nc2ccc(Br)cn2)cc1 | 
29 | 8.55 |  | O=C(Nc1ccc(Cl)cc1C(=O)Nc1ccc(Cl)cn1)c1ccc(-c2ccccc2N2CCCCC2)cc1 | 
30 | 9.70 | 1.4 | CN(C)C(=N)c1ccccc1-c1ccc(C(=O)Nc2ccc(Cl)cc2C(=O)Nc2ccc(Cl)cn2)cc1 | pKi [2]: 10.00
31 | 8.17 | > 5 | NS(=O)(=O)c1ccccc1-c1ccc(C(=O)Nc2ccccc2C(=O)Nc2ccc(Cl)cn2)cc1 | 
32 | 7.41 |  | O=C(Nc1ccc(Cl)cc1C(=O)Nc1ccc(Cl)cn1)c1ccc(-c2cccc(N3CCNCC3)c2)cc1 | 
33 | 7.64 |  | CN1CCN(c2cccc(-c3ccc(C(=O)Nc4ccc(Cl)cc4C(=O)Nc4ccc(Cl)cn4)cc3)c2)CC1 | 
34 | 9.15 |  | CC(N)=NCc1ccccc1-c1ccc(C(=O)Nc2ccc(Cl)cc2C(=O)Nc2ccc(Cl)cn2)cc1 | bioavailability [9]: < 1%; pKi [2]: 10.00
35 | 8.28 |  | O=C(Nc1ccc(Cl)cc1C(=O)Nc1ccc(Cl)cn1)c1ccc(-c2cccc(N3CCCC3)c2)cc1 | 
36 | 8.39 | > 5 | O=C(Nc1ccc(Cl)cc1C(=O)Nc1ccc(Cl)cn1)c1ccc(-c2ccccc2N2CCNCC2)cc1 | pKi [2]: 9.00
37 | 8.70 | > 5 | CN(C)C(=N)c1cccc(-c2ccc(C(=O)Nc3ccc(Cl)cc3C(=O)Nc3ccc(Cl)cn3)cc2)c1 | pKi [2]: 9.00
38 | 7.22 |  | CN(C)C(=N)c1ccc(-c2ccc(C(=O)Nc3ccc(Cl)cc3C(=O)Nc3ccc(Cl)cn3)cc2)cc1 | 
39 | 8.72 |  | Nc1cccc(-c2ccc(C(=O)Nc3ccc(Cl)cc3C(=O)Nc3ccc(Cl)cn3)cc2)c1 | 
40 |  | > 5 | N=C(N)NCc1ccccc1-c1ccc(C(=O)Nc2ccc(Cl)cc2C(=O)Nc2ccc(Cl)cn2)cc1 | 
41 | 8.39 |  | O=C(Nc1ccc(Cl)cc1C(=O)Nc1ccc(Cl)cn1)c1ccc(-c2ccccc2N2CCOCC2)cc1 | 
42 | 8.21 | > 5 | Nc1ccc(C(=O)Nc2ccc(Br)cn2)c(NC(=O)c2ccc(-c3ccccc3S(N)(=O)=O)cc2)c1 | 
43 | 7.66 |  | CN1CCCN(c2cccc(-c3ccc(C(=O)Nc4ccc(Cl)cc4C(=O)Nc4ccc(Cl)cn4)cc3)c2)CC1 | 
44 | 8.39 |  | CNc1ccccc1-c1ccc(C(=O)Nc2ccc(Cl)cc2C(=O)Nc2ccc(Cl)cn2)cc1 | 
45 | 7.64 | 4.9 | NS(=O)(=O)c1ccccc1-c1ccc(C(=O)Nc2cnccc2C(=O)Nc2ccc(Cl)cn2)cc1 | 
46 | 7.74 | 2.2 | NS(=O)(=O)c1ccccc1-c1ccc(C(=O)Nc2ccncc2C(=O)Nc2ccc(Cl)cn2)cc1 | 
47 | 7.32 | > 5 | NS(=O)(=O)c1ccccc1-c1ccc(C(=O)Nc2ncccc2C(=O)Nc2ccc(Cl)cn2)cc1 | 
48 | 7.18 |  | N=C(N)c1ccc(-c2ccc(C(=O)Nc3ccc(Cl)cc3C(=O)Nc3ccc(Cl)cn3)cc2)cc1 | 
49 | 8.51 | > 5 | CN1CCCN(c2ccccc2-c2ccc(C(=O)Nc3ccc(Cl)cc3C(=O)Nc3ccc(Cl)cn3)cc2)CC1 | pKi [2]: 9.10
